Experimental findings from ChEMBL document CHEMBL3997803, “Accepting the Invitation to Open Innovation in Malaria Drug Discovery: Synthesis, Biological Evaluation, and Investigation on the Structure-Activity Relationships of Benzo[b]thiophene-2-carboxamides as Antimalarial Agents” (J Med Chem, 2017) are described below.

By IC50 is commonly meant the concentration that gives 50% inhibition. Usually half-life stands for how long it takes for the measured level to halve. For orientation: EC50 means the midpoint of the concentration-response curve. A low value points to higher potency in that assay.

Data set [1] concerns Plasmodium falciparum. Put plainly: Anti-parasitic activity against CQ-sensitive Plasmodium falciparum D10 assessed as growth inhibition by measuring increase in LDH release after 72 hrs by spectrophotometric method. The conditions noted are these: D10, 72 h. The class given is functional. In outline:
(§1)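 Asynchronous cultures (parasitemia 1–1.5%, 1% final hematocrit, human A+ RBCs) in RPMI 1640 with 1% AlbuMax, 0.01% hypoxanthine, 20 mM HEPES, 2 mM glutamine. Serial dilutions from DMSO stocks (final DMSO <1%). IC50 as mean ± SD of ≥3 experiments in duplicate.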
In general terms: Release of lactate dehydrogenase indicates damage to the cell membrane.

Data set [2] concerns Plasmodium falciparum. Put plainly: Anti-parasitic activity against CQ-resistant Plasmodium falciparum W2 assessed as growth inhibition by measuring increase in LDH release after 72 hrs by spectrophotometric method. It is filed as functional. The conditions noted are these: W2, 72 h. In outline: as §1
Data set [3] deals with HMEC-1. Description: Antiproliferative activity against SV40 large T-antigen 38 immortalized HMEC1 cells after 72 hrs by MTT assay. It is filed as cell-based. The conditions noted are these: Homo sapiens, HMEC-1, 72 h. In outline: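 HMEC-1 cells (SV40 large T-antigen immortalized) grown in MCDB 131 with 10% fetal calf serum, 10 ng/mL EGF, 1 μg/mL hydrocortisone, 2 mM glutamine, penicillin/streptomycin, 20 mM Hepes. Treated with serial dilutions for 72 h; proliferation read by MTT. IC50 = dose inhibiting growth 50%; mean and SD of at least three experiments in duplicate.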

Data set [4] is described as follows: Selectivity index, ratio of IC50 for SV40 large T-antigen 38 immortalized HMEC1 cells to IC50 for CQ-sensitive Plasmodium falciparum D10. It is filed as toxicity. Particulars: human, read-out: Ratio IC50.
A short description of data set [5]: Selectivity index, ratio of IC50 for SV40 large T-antigen 38 immortalized HMEC1 cells to IC50 for CQ-resistant Plasmodium falciparum W2. The conditions noted are these: human, read-out: Ratio IC50. It is filed as toxicity.
Data set [6] is described as follows: Stability of the compound in RPMI 1640 medium at 1 uM up to 24 hrs by HPLC-MS/MS method. It is filed as physicochemical.
A short description of data set [7]: Half-life in human liver microsomes at 1 uM in presence of NADPH by HPLC-MS/MS method. The class given is ADME, microsome. A general note: Liver microsomes are a subcellular fraction often used to study metabolism.
Data set [8] has as its system Escherichia coli. Put plainly: Inhibition of Escherichia coli ClpB ATP hydrolysis activity at 1.5 uM after 15 mins by spectrophotometric method. In outline:
(§2)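 E. coli ClpB (concentration as monomer) assayed at 37 °C in 100 mM Tris/HCl pH 8, 1 mM DTT, 1 mM EDTA, 10 mM MgCl2. Reaction started by adding ClpB to buffer holding compound (DMSO stock diluted in buffer) and 4 mM ATP. Inorganic phosphate released from ATP quantified; matching DMSO amounts as controls.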

The test system of data set [9] is Escherichia coli. Put plainly: Inhibition of Escherichia coli ClpB ATP hydrolysis activity at 1.5 uM preincubated for 21 mins followed by ATP addition by spectrophotometric method. In outline:
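E. coli ClpB ATPase in 100 mM Tris/HCl pH 8, 1 mM DTT, 1 mM EDTA, 10 mM MgCl2, 37 °C. ClpB and compound (DMSO stock diluted in buffer) combined first; reaction started by adding ATP. ATP hydrolysis followed as inorganic phosphate generated; equivalent DMSO amounts served as controls.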

Data set [10] is described as follows: Inhibition of recombinant histidine-tagged Plasmodium falciparum choline kinase expressed in Escherichia coli using choline as substrate after 30 mins by HTRF method.
For data set [11], the system named is Plasmodium falciparum. Put plainly: Antiparasitic activity against Plasmodium falciparum 3D7 infected in erythrocytes after 72 hrs by SYBR Green 1 dye-based assay. It is filed as functional, cell-based. Particulars: 3D7, 72 h.
Data set [12] relates to Escherichia coli. Put plainly: Inhibition of Escherichia coli ClpB ATP hydrolysis activity at 2 uM after 15 mins by spectrophotometric method. In outline: as §2
Data set [13] has as its system Escherichia coli. Description: Inhibition of Escherichia coli ClpB ATP hydrolysis activity at 1.7 uM after 15 mins by spectrophotometric method. In outline: as §2

Structures are written as SMILES. Active and inactive are the calls of the source. No cut-off for these calls is given here. Where only a bound is given, the exact number is not on record here.

Consider `C[C@@H]1CN(C(=O)c2sc3ccccc3c2O)C[C@H](C)O1`, for which the half-maximal inhibitory concentration (IC50) in [1] and in data set [2] was greater than 15000 nM in each case.
Take `CC1CN(C(=O)c2cc3ccccc3[nH]2)CC(C)N1` (stereo unspecified): the IC50 in [1] and in data set [2] was greater than 15000 nM throughout.
On to `CC1CN(C(=O)c2sc3ccccc3c2Cl)CC(C)O1` (stereo unspecified), for which, in data set [2], the 50% inhibitory concentration (IC50) is 260 nM.
Consider `Cc1ccc2c(Cl)c(C(=O)N3C[C@@H](C)O[C@@H](C)C3)sc2c1`, for which the half-maximal inhibitory concentration (IC50) amounted to 201 µM in data set [3], 86 nM in data set [1] and 596 nM in data set [2]. Further, the selectivity ratio in data set [4] and in [5] was 250 to 5000 throughout.
As for `CCN(CC)CCCC(C)Nc1ccnc2cc(Cl)ccc12` (stereo unspecified) [CHLOROQUINE], in data set [3], the 50% inhibitory concentration (IC50) was greater than 100 µM.
Take `C[C@@H]1CN(C(=O)c2sc3ccccc3c2Cl)C[C@@H](C)O1`: the IC50 in [3] came to 154 µM; in [1] it was 645 nM; in [2], 2680 nM. Further, the selectivity ratio in data set [4] and in [5] was 250 to 5000 each time.
With `O=C(c1sc2ccccc2c1Cl)N1CCOCC1`, the IC50 in [1] and in data set [2] was greater than 15000 nM in each case.
With `COc1c(C(=O)N2C[C@@H](C)O[C@@H](C)C2)sc2ccccc12`, the half-maximal inhibitory concentration (IC50) in data set [1] is 429 nM; in data set [2], 1730 nM.
In the same order, the values of `CC(=O)N1CCN(C(=O)c2cc3ccccc3s2)CC1` are 10900 nM and 7750 nM.
On to `COc1ccc(COc2c(C(=O)N3C[C@@H](C)O[C@@H](C)C3)sc3ccccc23)cc1`, for which the IC50 in data set [3] was 83 µM; in data set [1], 146 nM; in data set [2], 877 nM. Moreover, the selectivity ratio in [4] and in data set [5] was 250 to 5000 throughout.
Turning to `CC1CN(C(=O)c2sc3ccccc3c2Cl)CC(C)N1` (stereo unspecified), the half-maximal inhibitory concentration (IC50) in data set [1] worked out at 4910 nM; in data set [2], 14700 nM.
On to `O=C(Nc1ccncc1)c1sc2ccccc2c1Cl`, for which, in [6], the Stability entry is listed as “Stable”. For the same molecule, the IC50 in data set [1] and in [2] was greater than 15000 nM throughout.
`C[C@@H]1CN(C(=O)c2sc3cc(Cl)ccc3c2Cl)C[C@H](C)O1`: the IC50 in [1] worked out at 407 nM; in [2], 2090 nM.
With `CCN(CC)C(=O)c1sc2ccccc2c1Cl`, the IC50 in data set [1] and in [2] was greater than 15000 nM each time.
In the case of `CC1CN(C(=O)c2cc3ccccc3o2)CC(C)N1` (stereo unspecified), the 50% inhibitory concentration (IC50) in [1] and in data set [2] was greater than 15000 nM in each case.
Turning to `C[C@@H]1CN(C(=O)c2cc3ccccc3s2)C[C@H](C)O1`, the half-maximal inhibitory concentration (IC50) in [1] was found to be 1820 nM; in data set [2], 8540 nM.
`CCc1c(C(=O)N2C[C@@H](C)O[C@@H](C)C2)sc2ccccc12`: the figures for the IC50 in data set [1] and in data set [2] were 682 nM and 2310 nM, respectively.
In the same order, the values of `C[C@@H]1CN(C(=O)c2sc3c(Cl)c(Cl)ccc3c2Cl)C[C@H](C)O1` are 2220 nM and 7440 nM.
For `C[C@@H]1CN(C(=O)c2sc3ccccc3c2OCc2ccc(F)c(F)c2)C[C@H](C)O1`, the IC50 in data set [3] was determined as 97 µM; in [1], 141 nM; in data set [2] it was 747 nM. The selectivity ratio in data set [4] and in data set [5] was 250 to 5000 in each case.
Take `O=C(Nc1ccccn1)c1sc2ccccc2c1Cl`: the half-maximal inhibitory concentration (IC50) in data set [1] and in data set [2] was greater than 15000 nM throughout.
For `C[C@@H]1CN(C(=O)c2sc3ccccc3c2OCc2ccccc2)C[C@H](C)O1`, the half-life at 1 µM in data set [7] was 2.1 min. Also, the half-inhibitory concentration (IC50) in data set [3] amounted to 73 µM; in data set [1], 38 nM; in [2] it was 142 nM. In addition, the selectivity ratio in [4] and in data set [5] was 250 to 5000 throughout. For the same molecule, the inhibition entry in [8] and in data set [9] was “inactive” throughout.
As to `C[C@@H]1CN(C(=O)c2sc3ccccc3c2Cl)C[C@H](C)O1`, the Stability result in data set [6] is “Stable”. Also, in [7], the half-life at 1 µM worked out at 40 min. Further, the half-maximal inhibitory concentration (IC50) was determined as 195 µM in data set [3], 6.3 µM in data set [10], 37 nM in data set [1] and 184 nM in data set [2]. Further, the selectivity ratio in [4] and in data set [5] was 250 to 5000 each time. The molecule also came in with an EC50 in [11] of 300 nM. The inhibition entry in data set [12] was “inactive”.
As to `C[C@@H]1CN(C(=O)c2cc3ccccc3o2)C[C@H](C)O1`, the half-maximal inhibitory concentration (IC50) in data set [1] and in [2] was greater than 15000 nM in each case.
As for `C[C@@H]1CN(C(=O)c2sc3ccccc3c2NCc2ccccc2)C[C@H](C)O1`, the IC50 in data set [1] came out at 2620 nM; in [2], 9770 nM.
As for `O=C(Nc1ccccc1)c1sc2ccccc2c1Cl`, the 50% inhibitory concentration (IC50) in data set [1] and in data set [2] was greater than 15000 nM in each case.
For the molecule `C[C@@H]1CN(C(=O)c2nc3ccccc3s2)C[C@H](C)O1`, the results for the IC50 in data set [1] and in data set [2] were 9790 nM and greater than 15000 nM, respectively.
With `O=C(NC12CC3CC(CC(C3)C1)C2)c1sc2ccccc2c1Cl`, the half-inhibitory concentration (IC50) in data set [1] and in data set [2] was greater than 15000 nM throughout.
Regarding `CN1CCN(C(=O)c2cc3ccccc3s2)CC1`, the IC50 in data set [1] and in data set [2] was greater than 15000 nM each time.
As to `Cc1c(C(=O)N2C[C@@H](C)O[C@@H](C)C2)sc2ccccc12`, the half-life at 1 µM in [7] came to 44 min. Besides, the IC50 in data set [3] is 142 µM; in data set [1], 226 nM; in data set [2] it was 753 nM. Moreover, the selectivity ratio in data set [4] and in data set [5] was 250 to 5000 each time. Also, in [13], the inhibition entry is “inactive”.
Regarding `C[C@@H]1CN(C(=O)c2sc3ccccc3c2N)C[C@H](C)O1`, the IC50 in data set [1] was 8760 nM; in data set [2], greater than 15000 nM.
In the same order, the values of `O=C(c1sc2ccccc2c1Cl)N1CCCCC1` are greater than 15000 nM and greater than 15000 nM.
As to `C[C@@H]1CN(C(=O)c2sc3cc(F)ccc3c2Cl)C[C@H](C)O1`, the Stability result in data set [6] is “Stable”. Further, the IC50 in data set [1] worked out at 74 nM; in data set [2] it was 455 nM.
Take `CC1CC(C)CN(C(=O)c2sc3ccccc3c2Cl)C1` (stereo unspecified): the figures for the IC50 in [3], in data set [1] and in data set [2] were 149 µM, 100 nM and 461 nM, respectively. The selectivity ratio in data set [4] and in [5] was 250 to 5000 throughout.
For `C[C@@H]1CN(C(=O)c2cc3ccccc3[nH]2)C[C@H](C)O1`, the IC50 in data set [1] and in data set [2] was greater than 15000 nM in each case.
`C[C@@H]1CN(C(=O)c2cc3ccccc3s2)C[C@H](C)N1`: the half-inhibitory concentration (IC50) in [1] and in data set [2] was greater than 15000 nM in each case.
As for `O=C(c1cc2ccccc2s1)N1CCOCC1`, the IC50 in data set [1] and in data set [2] was greater than 15000 nM throughout.
As to `C[C@@H]1CN(C(=O)c2sc3ccccc3c2OCc2ccc(Cl)cc2)C[C@H](C)O1`, the IC50 amounted to 48 µM in data set [3], 186 nM in [1] and 728 nM in data set [2]. Besides, the selectivity ratio in data set [4] and in data set [5] was 250 to 5000 each time.
